Assay results from ChEMBL document CHEMBL4304739, “Discovery of 3-(Indol-5-yl)-indazole Derivatives as Novel Myeloid Differentiation Protein 2/Toll-like Receptor 4 Antagonists for Treatment of Acute Lung Injury” (J Med Chem, 2019).
Active and inactive are the calls of the source. No cut-off for these calls is given here.

Experiments:
[1] = biological target: RAF proto-oncogene serine/threonine-protein kinase (Homo sapiens) (UniProt P04049); test: Inhibition of wild-type human partial length RAF1 (I330 to T640 residues) expressed in bacterial expression system at 1 uM by Kinomescan method
In short: (§1)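 Binding-competition screen on the KINOMEscan platform, run by the provider, with the test compound at 1 μM. Readout is percent of control: (test signal − positive control signal)/(negative control signal − positive control signal) × 100. The DMSO negative control is set as 100% Ctrl and a control compound as 0% Ctrl. Lower values mean stronger hits.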

[2] = biological target: Receptor tyrosine-protein kinase erbB-2 (Homo sapiens) (UniProt P04626); test: Inhibition of wild-type human partial length ERBB2 (K646 to V1225 residues) expressed in mammalian expression system at 1 uM by Kinomescan method; in short: as §1
[3] = biological target: Cyclin-dependent kinase 9 (Homo sapiens) (UniProt P50750); test: Inhibition of wild-type human full length CDK9 (M1 to F372 residues) expressed in bacterial expression system at 1 uM by Kinomescan method
In short: (§2)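 KINOMEscan competition binding screen at 1 μM compound. Results reported as % of control = (test − positive control)/(DMSO negative control − positive control) × 100, where lower values mean stronger hits.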

[4] = biological target: Dual specificity mitogen-activated protein kinase kinase 1 (Homo sapiens) (UniProt Q02750); test: Inhibition of wild-type human full length MEK1 (M1 to V393 residues) expressed in mammalian expression system at 1 uM by Kinomescan method; in short: as §2
[5] = biological target: Serine/threonine-protein kinase PAK 1 (Homo sapiens) (UniProt Q13153); test: Inhibition of wild-type human partial length PAK1 (S149 to H545 residues) expressed in bacterial expression system at 1 uM by Kinomescan method; in short: as §1
[6] = biological target: Atypical kinase COQ8A, mitochondrial (Homo sapiens) (UniProt Q8NI60); test: Inhibition of wild-type human […] length ADCK3 (M280 to Q647 residues) expressed in bacterial expression system at 1 uM by Kinomescan method; in short: as §2
[7] = biological target: Tyrosine-protein kinase receptor UFO (Homo sapiens) (UniProt P30530); test: Inhibition of wild-type human partial length AXL (R497 to Y821 residues) expressed in bacterial expression system at 1 uM by Kinomescan method; in short: as §1
Peritoneal macrophage = test: Cytotoxicity against ICR mouse peritoneal macrophages assessed as reduction in cell viability up to 20 uM measured after 24 hrs by MTT assay; assay type: cell-based
In short: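 Peritoneal macrophages from ICR mice, 2.0×10^4 cells/well in DMEM with 10% FBS. Cells exposed to compound for 24 h, then MTT (5 mg/ml in 0.9% NaCl) added for 4 h at 37 °C in 5% CO2. Absorbance read at 490 nm; final DMSO 0.1%.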

[8] = biological target: Non-receptor tyrosine-protein kinase TYK2 (Homo sapiens) (UniProt P29597); test: Inhibition of wild-type human partial length TYK2 JH1 catalytic domain (V877 to C1187 residues) expressed in mammalian expression system at 1 uM by Kinomescan method
In short: (§3)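 Single-concentration screen at 1 μM on the KINOMEscan panel (98 kinases), run by the platform provider. Results are given as percent of control: % Ctrl = [(test signal − positive control signal)/(negative control signal − positive control signal)] × 100. DMSO serves as negative control (100% Ctrl) and a control compound as positive control (0% Ctrl). Lower values mean stronger binding hits.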

[9] = tested on: Mast/stem cell growth factor receptor Kit (Homo sapiens), P10721 [V559D,T670I]; test: Inhibition of human partial length KIT V559D/T670I double mutant (Y545 to D952 residues) expressed in bacterial expression system at 1 uM by Kinomescan method
In short: (§4)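 KINOMEscan competition binding panel (98 kinases) run by the provider, compound screened once at 1 μM. Read-out is percent of control: [(test signal − positive control signal)/(negative control signal − positive control signal)] × 100. DMSO negative control sets 100% Ctrl and a control compound sets 0% Ctrl; lower values mean stronger hits.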

Mus musculus [10] = test: Antiinflammatory activity in LPS-induced C57BL/6 mouse model of acute lung injury assessed as reduction in IL12 mRNA level at 10 mg/kg, iv pretreated for 15 mins followed by LPS stimulation and measured after 6 hrs by SYBR green staining-based qRT-PCR analysis; assay type: functional, organism-based
In short: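 Total lung RNA extracted, with DNase I removal of residual DNA. Quantitative PCR with mouse gene primers; each gene normalized to β-actin. C57BL/6 mice given compound iv 15 min before intraperitoneal LPS (20 mg/kg) and killed at 6 h.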

[11] = biological target: SRSF protein kinase 3 (Homo sapiens) (UniProt Q9UPE1); test: Inhibition of wild-type human partial length SRPK3 (P41 to P567 residues) expressed in bacterial expression system at 1 uM by Kinomescan method; in short: as §3
[12] = biological target: Serine/threonine-protein kinase pim-3 (Homo sapiens) (UniProt Q86V86); test: Inhibition of wild-type human partial length PIM3 (G16 to A317 residues) expressed in bacterial expression system at 1 uM by Kinomescan method; in short: as §1
[13] = biological target: Mitogen-activated protein kinase kinase kinase 9 (Homo sapiens) (UniProt P80192); test: Inhibition of wild-type human partial length MLK1 (V88 to W426 residues) expressed in bacterial expression system at 1 uM by Kinomescan method; in short: as §1
[14] = biological target: Phosphatidylinositol 4,5-bisphosphate 3-kinase catalytic subunit alpha isoform (Homo sapiens) (UniProt P42336); test: Inhibition of wild-type human partial length PIK3CA (R108 to N1068 residues) expressed in mammalian expression system at 1 uM by Kinomescan method; in short: as §1
Mus musculus [15] = test: Antiinflammatory activity in LPS-induced C57BL/6 mouse model of acute lung injury assessed as reduction in airspace inflammation at 5 to 10 mg/kg, iv pretreated for 15 mins followed by LPS stimulation and measured after 6 hrs by H and E staining-based microscopic analysis; assay type: functional, organism-based
In short: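 Male C57BL/6 mice (18−22 g; n=8 per group). Compound in 0.1% CMC-Na given by tail vein injection 15 min before intraperitoneal LPS (20 mg/kg); controls received saline. Mice were sacrificed 6 h after LPS, and serum and lung tissue were collected.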

[16] = biological target: Tyrosine-protein kinase JAK3 (Homo sapiens) (UniProt P52333); test: Inhibition of wild-type human partial length JAK3 JH1 catalytic domain (I781 to S1124 residues) expressed in mammalian expression system at 1 uM by Kinomescan method; in short: as §1
[17] = tested on: Mast/stem cell growth factor receptor Kit (Homo sapiens), P10721 [D816V]; test: Inhibition of human partial length KIT D816V mutant (I571 to D952 residues) expressed in bacterial expression system at 1 uM by Kinomescan method; in short: as §4
[18] = biological target: Mitogen-activated protein kinase 3 (Homo sapiens) (UniProt P27361); test: Inhibition of wild-type human full length ERK1 (M1 to P379 residues) expressed in bacterial expression system at 1 uM by Kinomescan method; in short: as §2
[19] = biological target: Serine/threonine-protein kinase RIO2 (Homo sapiens) (UniProt Q9BVS4); test: Inhibition of wild-type human partial length RIOK2 (M1 to D313 residues) expressed in mammalian expression system at 1 uM by Kinomescan method; in short: as §1
Serine/threonine-protein kinase RIO2 (Homo sapiens), sequence (Q9BVS4 whole entry, looked up, the tested form may be a part): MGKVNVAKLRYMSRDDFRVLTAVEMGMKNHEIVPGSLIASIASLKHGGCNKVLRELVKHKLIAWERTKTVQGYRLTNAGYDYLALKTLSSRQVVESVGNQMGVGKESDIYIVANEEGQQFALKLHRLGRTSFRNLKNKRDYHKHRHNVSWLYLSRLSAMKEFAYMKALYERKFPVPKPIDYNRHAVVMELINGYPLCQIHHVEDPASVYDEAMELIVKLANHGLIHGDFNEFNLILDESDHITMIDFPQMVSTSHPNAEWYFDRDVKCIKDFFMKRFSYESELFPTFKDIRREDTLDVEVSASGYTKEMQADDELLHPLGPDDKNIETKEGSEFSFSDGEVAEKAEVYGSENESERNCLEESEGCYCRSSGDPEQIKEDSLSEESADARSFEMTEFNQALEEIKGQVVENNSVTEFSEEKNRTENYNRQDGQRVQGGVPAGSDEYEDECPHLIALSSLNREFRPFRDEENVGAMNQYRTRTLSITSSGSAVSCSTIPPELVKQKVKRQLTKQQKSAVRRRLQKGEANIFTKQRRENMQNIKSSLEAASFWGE

Tyrosine-protein kinase JAK3 (Homo sapiens), sequence (P52333 whole entry, the tested form may be a part): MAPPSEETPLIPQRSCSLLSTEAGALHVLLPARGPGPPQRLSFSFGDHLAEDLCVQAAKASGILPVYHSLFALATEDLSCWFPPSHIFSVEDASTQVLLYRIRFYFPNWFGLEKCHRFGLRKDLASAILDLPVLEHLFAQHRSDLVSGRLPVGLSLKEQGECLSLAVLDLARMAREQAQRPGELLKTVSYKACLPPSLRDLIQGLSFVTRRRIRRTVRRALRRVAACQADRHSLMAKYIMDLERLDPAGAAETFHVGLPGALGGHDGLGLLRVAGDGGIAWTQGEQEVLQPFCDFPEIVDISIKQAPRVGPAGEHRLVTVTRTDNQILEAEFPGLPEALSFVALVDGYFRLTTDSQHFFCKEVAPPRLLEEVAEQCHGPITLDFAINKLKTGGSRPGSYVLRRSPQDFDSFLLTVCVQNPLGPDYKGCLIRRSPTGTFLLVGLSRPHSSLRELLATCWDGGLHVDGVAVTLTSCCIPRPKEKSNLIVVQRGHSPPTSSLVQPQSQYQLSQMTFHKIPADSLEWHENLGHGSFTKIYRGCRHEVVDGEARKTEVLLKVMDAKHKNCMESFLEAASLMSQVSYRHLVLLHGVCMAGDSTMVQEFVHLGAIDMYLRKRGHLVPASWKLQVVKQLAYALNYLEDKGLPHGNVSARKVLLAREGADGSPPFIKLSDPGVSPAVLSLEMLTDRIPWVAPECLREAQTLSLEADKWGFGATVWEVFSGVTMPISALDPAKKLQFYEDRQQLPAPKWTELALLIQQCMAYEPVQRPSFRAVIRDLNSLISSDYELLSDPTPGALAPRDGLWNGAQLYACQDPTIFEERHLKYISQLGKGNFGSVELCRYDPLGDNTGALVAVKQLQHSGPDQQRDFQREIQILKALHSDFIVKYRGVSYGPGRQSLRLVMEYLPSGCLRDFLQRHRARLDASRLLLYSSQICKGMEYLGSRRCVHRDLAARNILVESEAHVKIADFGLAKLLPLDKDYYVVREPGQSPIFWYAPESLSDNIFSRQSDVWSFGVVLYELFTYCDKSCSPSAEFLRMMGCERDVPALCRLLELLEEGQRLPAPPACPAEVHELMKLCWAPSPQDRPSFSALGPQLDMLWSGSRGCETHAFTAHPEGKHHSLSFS
Mitogen-activated protein kinase 3 (Homo sapiens), sequence (P27361 whole entry, the tested form may be a part): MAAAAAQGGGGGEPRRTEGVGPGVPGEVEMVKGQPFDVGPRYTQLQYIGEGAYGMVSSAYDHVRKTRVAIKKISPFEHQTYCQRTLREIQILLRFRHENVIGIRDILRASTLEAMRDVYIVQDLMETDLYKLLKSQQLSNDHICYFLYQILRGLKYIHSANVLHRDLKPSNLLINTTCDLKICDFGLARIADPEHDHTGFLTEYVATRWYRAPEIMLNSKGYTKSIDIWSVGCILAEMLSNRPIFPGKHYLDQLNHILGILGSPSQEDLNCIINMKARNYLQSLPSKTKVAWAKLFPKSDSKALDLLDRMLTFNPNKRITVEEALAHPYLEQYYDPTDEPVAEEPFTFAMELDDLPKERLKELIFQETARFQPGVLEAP
RAF proto-oncogene serine/threonine-protein kinase (Homo sapiens), sequence (P04049 whole entry, the tested form may be a part): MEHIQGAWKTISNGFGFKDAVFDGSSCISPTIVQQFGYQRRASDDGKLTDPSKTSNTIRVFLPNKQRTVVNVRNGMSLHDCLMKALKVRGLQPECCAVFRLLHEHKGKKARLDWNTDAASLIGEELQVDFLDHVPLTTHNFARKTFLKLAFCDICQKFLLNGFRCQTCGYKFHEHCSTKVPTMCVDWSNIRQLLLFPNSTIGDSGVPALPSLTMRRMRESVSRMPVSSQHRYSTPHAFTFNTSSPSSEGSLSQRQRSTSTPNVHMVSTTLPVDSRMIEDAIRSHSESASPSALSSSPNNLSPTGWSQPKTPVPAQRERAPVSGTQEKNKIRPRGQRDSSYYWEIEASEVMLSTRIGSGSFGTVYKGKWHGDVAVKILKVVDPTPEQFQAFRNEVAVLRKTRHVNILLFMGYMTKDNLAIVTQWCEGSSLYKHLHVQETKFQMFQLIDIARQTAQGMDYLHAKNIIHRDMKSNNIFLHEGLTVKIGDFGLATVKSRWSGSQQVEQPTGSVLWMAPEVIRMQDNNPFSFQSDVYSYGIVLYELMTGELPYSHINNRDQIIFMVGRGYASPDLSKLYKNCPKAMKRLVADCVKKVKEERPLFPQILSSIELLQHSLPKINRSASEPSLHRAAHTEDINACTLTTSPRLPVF
Receptor tyrosine-protein kinase erbB-2 (Homo sapiens), sequence (P04626 whole entry, the tested form may be a part): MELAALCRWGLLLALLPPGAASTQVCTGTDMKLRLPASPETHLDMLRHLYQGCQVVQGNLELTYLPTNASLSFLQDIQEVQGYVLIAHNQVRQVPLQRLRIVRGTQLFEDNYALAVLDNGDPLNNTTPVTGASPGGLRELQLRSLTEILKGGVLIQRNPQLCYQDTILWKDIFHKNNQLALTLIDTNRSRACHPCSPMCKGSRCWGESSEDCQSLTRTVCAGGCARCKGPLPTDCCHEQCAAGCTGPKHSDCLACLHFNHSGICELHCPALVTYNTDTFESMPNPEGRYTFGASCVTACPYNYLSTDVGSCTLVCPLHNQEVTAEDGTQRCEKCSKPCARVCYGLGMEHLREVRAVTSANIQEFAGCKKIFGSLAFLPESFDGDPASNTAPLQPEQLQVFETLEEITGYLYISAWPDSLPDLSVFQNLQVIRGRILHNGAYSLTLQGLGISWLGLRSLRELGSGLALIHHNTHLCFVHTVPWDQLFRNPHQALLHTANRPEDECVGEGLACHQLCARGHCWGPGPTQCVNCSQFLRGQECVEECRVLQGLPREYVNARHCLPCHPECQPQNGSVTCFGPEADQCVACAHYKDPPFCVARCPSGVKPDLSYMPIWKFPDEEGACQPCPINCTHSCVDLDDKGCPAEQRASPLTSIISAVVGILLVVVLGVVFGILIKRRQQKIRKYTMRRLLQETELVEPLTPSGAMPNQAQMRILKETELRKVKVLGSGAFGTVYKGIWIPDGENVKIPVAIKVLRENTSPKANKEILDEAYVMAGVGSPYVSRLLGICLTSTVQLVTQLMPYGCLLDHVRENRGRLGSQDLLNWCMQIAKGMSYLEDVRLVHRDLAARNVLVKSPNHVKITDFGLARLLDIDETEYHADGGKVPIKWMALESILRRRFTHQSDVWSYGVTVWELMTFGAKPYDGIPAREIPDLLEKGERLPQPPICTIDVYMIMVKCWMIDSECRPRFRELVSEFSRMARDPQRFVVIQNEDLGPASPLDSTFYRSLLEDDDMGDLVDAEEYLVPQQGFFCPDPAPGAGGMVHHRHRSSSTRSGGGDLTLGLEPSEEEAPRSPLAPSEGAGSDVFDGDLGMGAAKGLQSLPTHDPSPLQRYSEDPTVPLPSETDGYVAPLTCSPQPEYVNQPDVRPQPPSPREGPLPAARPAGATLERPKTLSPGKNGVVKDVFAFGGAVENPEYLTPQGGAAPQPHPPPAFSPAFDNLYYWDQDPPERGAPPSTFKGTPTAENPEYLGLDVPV
Mitogen-activated protein kinase kinase kinase 9 (Homo sapiens), sequence (P80192 whole entry, looked up, the tested form may be a part, canonical isoform): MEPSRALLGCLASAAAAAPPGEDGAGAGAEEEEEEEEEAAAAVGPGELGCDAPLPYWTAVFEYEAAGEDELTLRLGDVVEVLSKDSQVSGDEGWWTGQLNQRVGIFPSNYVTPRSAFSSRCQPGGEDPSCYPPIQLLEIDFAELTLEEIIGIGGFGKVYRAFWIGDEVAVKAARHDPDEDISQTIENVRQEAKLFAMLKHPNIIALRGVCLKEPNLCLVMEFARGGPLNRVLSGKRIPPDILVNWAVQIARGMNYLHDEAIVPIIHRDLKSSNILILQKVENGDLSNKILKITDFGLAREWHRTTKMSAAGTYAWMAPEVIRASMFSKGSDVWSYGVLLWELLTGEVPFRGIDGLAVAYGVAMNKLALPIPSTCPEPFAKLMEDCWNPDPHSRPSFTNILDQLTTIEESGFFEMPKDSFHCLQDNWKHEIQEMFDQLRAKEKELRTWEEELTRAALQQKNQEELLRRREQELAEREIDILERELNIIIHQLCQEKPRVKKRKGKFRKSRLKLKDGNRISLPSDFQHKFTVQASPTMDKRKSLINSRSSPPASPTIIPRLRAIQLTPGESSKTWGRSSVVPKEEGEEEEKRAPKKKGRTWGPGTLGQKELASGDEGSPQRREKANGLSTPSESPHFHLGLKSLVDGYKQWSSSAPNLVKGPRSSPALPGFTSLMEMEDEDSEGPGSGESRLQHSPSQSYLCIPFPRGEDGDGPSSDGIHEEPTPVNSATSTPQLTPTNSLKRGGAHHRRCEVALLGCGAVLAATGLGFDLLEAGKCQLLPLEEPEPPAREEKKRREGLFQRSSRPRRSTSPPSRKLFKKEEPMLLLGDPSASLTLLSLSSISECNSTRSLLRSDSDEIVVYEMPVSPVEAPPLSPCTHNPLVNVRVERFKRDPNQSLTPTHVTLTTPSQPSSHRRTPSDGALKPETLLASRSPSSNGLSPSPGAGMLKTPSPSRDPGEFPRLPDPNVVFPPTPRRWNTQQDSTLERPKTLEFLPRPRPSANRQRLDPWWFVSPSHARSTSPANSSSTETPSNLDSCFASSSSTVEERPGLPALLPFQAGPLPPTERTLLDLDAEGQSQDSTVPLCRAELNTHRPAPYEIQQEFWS

O=C(Nc1ccc2[nH]nc(-c3ccc4[nH]ccc4c3)c2c1)c1c(Cl)cccc1Cl
inhibition [1]: inactive
inhibition [2]: inactive
inhibition [3]: inactive
inhibition [4]: inactive
inhibition [5]: inactive
inhibition [6]: inactive
inhibition [7]: inactive
Activity (Peritoneal macrophage): Non-Toxic
inhibition [8]: inactive
inhibition [9]: inactive
Activity (Mus musculus [10]): Active
inhibition [11]: inactive
inhibition [12]: inactive
inhibition [13]: inactive
inhibition [14]: inactive
Activity (Mus musculus [15]): Active
inhibition [16]: inactive
inhibition [17]: inactive
inhibition [18]: inactive
inhibition [19]: inactive
